The text below walks through data of ChEMBL document CHEMBL5329211, “Selective isoxazolopyrimidine PAT1 (SLC26A6) inhibitors for therapy of intestinal disorders” (RSC Med Chem, 2023).

Molecules are shown by their SMILES. Active and inactive are the calls of the source. The calls are words filed in the database; no cut-off is given here.

Chain of Solute carrier family 26 member 6 (Mus musculus) (Q8CIW6 whole entry, looked up): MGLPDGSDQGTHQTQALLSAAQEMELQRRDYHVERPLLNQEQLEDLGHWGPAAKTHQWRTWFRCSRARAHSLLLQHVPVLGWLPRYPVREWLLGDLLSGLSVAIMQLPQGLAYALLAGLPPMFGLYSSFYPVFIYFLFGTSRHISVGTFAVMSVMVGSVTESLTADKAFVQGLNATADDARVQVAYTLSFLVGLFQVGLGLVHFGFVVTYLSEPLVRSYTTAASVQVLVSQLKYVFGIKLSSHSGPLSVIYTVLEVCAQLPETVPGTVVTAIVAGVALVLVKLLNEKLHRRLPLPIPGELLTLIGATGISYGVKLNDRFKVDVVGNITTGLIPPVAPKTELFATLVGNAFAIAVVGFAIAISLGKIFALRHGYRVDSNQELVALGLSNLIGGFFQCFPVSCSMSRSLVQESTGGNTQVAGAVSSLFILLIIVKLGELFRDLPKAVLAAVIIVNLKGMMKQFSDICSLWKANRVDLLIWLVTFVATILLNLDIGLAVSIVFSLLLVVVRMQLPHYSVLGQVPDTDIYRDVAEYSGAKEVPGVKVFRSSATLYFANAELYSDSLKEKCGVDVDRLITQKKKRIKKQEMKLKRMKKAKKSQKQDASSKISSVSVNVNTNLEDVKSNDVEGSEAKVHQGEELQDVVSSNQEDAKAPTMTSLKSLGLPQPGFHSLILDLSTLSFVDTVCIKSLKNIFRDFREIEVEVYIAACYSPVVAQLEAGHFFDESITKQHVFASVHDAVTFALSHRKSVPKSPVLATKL

For the first assay, the system named is Mus musculus. Nature of the assay: In vivo inhibition of PAT1 in intestinal closed-loop CD-1 mouse model assessed as reduction in loop weight/length ratio in ileum measured for 30 mins. Format: functional. Put shortly:
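Mice (wild-type CD1 or homozygous F508del CF, 10-16 wk, both sexes) fasted 24 h with free access to 5% dextrose water. Under isoflurane at 36-38 °C, 2-3 ileal loops (2-3 cm) were tied off and injected with 100 µL PBS pH 7.4 containing 30 µM inhibitor, 10 µM tenapanor or 0.1% DMSO vehicle. Loops removed at 0 or 30 min in separate mice; length and weight measured for fluid absorption. One-way ANOVA with Newman-Keuls.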
The term inhibition denotes the change of the read-out against control, counted positive when it falls. Consider `CN1Cc2c(Cl)cc(Cl)cc2[C@H](c2cccc(S(=O)(=O)NCCOCCOCCNC(=O)NCCCCNC(=O)NCCOCCOCCNS(=O)(=O)c3cccc([C@@H]4CN(C)Cc5c(Cl)cc(Cl)cc54)c3)c2)C1`, for which the inhibition entry is “Active”.

A further assay addresses Solute carrier family 26 member 6 (Mus musculus) (UniProt Q8CIW6). Nature of the assay: Inhibition of SLC26A6 (unknown origin) expressed in rat FRT cells coexpressing YFP halide-sensing protein assessed as iodide-chloride exchange incubated for 2 sec by fluorescence quenching analysis.
Usually IC50 stands for the concentration that gives 50% inhibition. Turning to `CCOC(=O)c1nc(NCc2cccc(C)c2)c2c(C)noc2n1`, the IC50 amounted to 1.1 µM.

For the molecule `CCOC(=O)c1nc(NCc2cccc(F)c2)c2c(C)noc2n1`, the IC50 turned out to be 2.2 µM.

As for `CCOC(=O)c1nc(NCc2ccc(F)cc2)c2c(CC)noc2n1`, the IC50 was 3.2 µM.

With `CCOC(=O)c1nc(NCc2cc(C)ccc2C)c2c(C)noc2n1`, the IC50 came out at 1.5 µM.

Consider `CCOC(=O)c1nc(NCc2ccccc2)c2c(C)noc2n1`, for which the IC50 was determined as 1.8 µM.

With `CCOC(=O)c1nc(NCc2ccccc2)c2c(CC)noc2n1`, the IC50 is 4.3 µM.

In the case of `CCOC(=O)c1nc(NCc2ccccc2OC)c2c(C)noc2n1`, the IC50 was 17.2 µM.

For the molecule `CCOC(=O)c1nc(NCc2cccc(Br)c2)c2c(C)noc2n1`, the IC50 is 1.1 µM.

For the molecule `CCOC(=O)c1nc(NCc2ccc(F)cc2)c2c(C)noc2n1`, the IC50 was found to be 2.3 µM.

Regarding `CCOC(=O)c1nc(NCc2ccc(C)cc2)c2c(CC)noc2n1`, the IC50 is 3.8 µM.

In the case of `CCOC(=O)c1nc(NCc2cc(Br)ccc2OC)c2c(CC)noc2n1`, the IC50 is 2.5 µM.

`CCOC(=O)c1nc(NCc2ccc(Cl)cc2)c2c(CC)noc2n1`: the IC50 was 3.4 µM.

As to `CCOC(=O)c1nc(NCCc2ccc(Cl)cc2)c2c(CC)noc2n1`, the IC50 amounted to 5.2 µM.

On to `CCOC(=O)c1nc(NCc2ccc(OC(C)C)cc2)c2c(C)noc2n1`, for which the IC50 was 6.5 µM.

For `CCOC(=O)c1nc(NCCc2ccco2)c2c(C)noc2n1`, the IC50 turned out to be 2.4 µM.

Consider `CCOC(=O)c1nc(N2CCN(c3cccc(Cl)c3)CC2)c2c(C)noc2n1`, for which the IC50 was 2.6 µM.

`CCOC(=O)c1nc(NCc2cccnc2)c2c(-c3ccc(F)cc3)noc2n1`: the half-inhibitory concentration (IC50) is 3.4 µM.

Regarding `CCOC(=O)c1nc(Nc2ccccc2C)c2c(C)noc2n1`, the IC50 amounted to 3.7 µM.

Regarding `CCOC(=O)c1nc(NCCc2ccco2)c2c(CC)noc2n1`, the IC50 came out at 1.4 µM.

Regarding `CCOC(=O)c1nc(NCc2cccc(OC)c2)c2c(C)noc2n1`, the IC50 is 4.4 µM.

Consider `CCOC(=O)c1nc(NCc2ccccc2F)c2c(C)noc2n1`, for which the IC50 came out at 1.1 µM.

Turning to `CCOC(=O)c1nc(NCCC(C)C)c2c(C)noc2n1`, the half-maximal inhibitory concentration (IC50) was determined as 2.3 µM.

As for `CCOC(=O)c1nc(Nc2cccc(C)c2C)c2c(C)noc2n1`, the IC50 was determined as 1.2 µM.

On to `CCOC(=O)c1nc(NCC(C)OC)c2c(-c3ccc(F)cc3)noc2n1` (stereo not drawn), for which the IC50 turned out to be 5.1 µM.

Regarding `CCOC(=O)c1nc(NCc2ccccc2Cl)c2c(C)noc2n1`, the IC50 was 1.1 µM.

Consider `CCOC(=O)c1nc(NCc2ccccc2F)c2c(CC)noc2n1`, for which the IC50 was determined as 5.2 µM.

`CCOC(=O)c1nc(NCCc2ccccc2)c2c(CC)noc2n1`: the IC50 was determined as 3.2 µM.

For the molecule `CCOC(=O)c1nc(NCc2cc(OC)ccc2OC)c2c(CC)noc2n1`, the IC50 was determined as 3.7 µM.

As for `CCOC(=O)c1nc(NCc2ccc(SC)cc2)c2c(C)noc2n1`, the IC50 amounted to 2.6 µM.

As for `CCOC(=O)c1nc(NCCc2cccs2)c2c(CC)noc2n1`, the IC50 stood at 1.6 µM.

As to `CCOC(=O)c1nc(NCCc2ccsc2)c2c(C)noc2n1`, the IC50 worked out at 1.8 µM.

For the molecule `CCOC(=O)c1nc(NCc2ccccc2OC)c2c(CC)noc2n1`, the IC50 stood at 1.9 µM.

For the molecule `CCCOc1ccc(CNc2nc(C(=O)OCC)nc3onc(C)c23)cc1`, the IC50 was 5.7 µM.

As to `CCOC(=O)c1nc(NCc2ccc(OCC)cc2)c2c(C)noc2n1`, the IC50 was 2 µM.

As to `CCOC(=O)c1nc(NCCc2ccccc2Cl)c2c(CC)noc2n1`, the IC50 turned out to be 5.2 µM.

The next assay has the same target. Nature of the assay: Inhibition of SLC26A6 (unknown origin) expressed in rat FRT cells coexpressing YFP halide-sensing protein assessed as iodide-chloride exchange at 25 uM incubated for 2 sec by fluorescence quenching analysis relative to control.
Take `CCOC(=O)c1nc(NCc2cccc(Br)c2)c2c(-c3ccc(F)cc3)noc2n1`: the inhibition was under 25%.

Consider `CCOC(=O)c1nc(NCc2ccccc2OCC)c2c(C)noc2n1`, for which the inhibition was under 25%.
